This is a sample that favours compounds with a hit; in the whole collection about 2.2% have one here.
M5 ag – human M5 muscarinic receptor agonists, primary screen, CHO-K1 cells, Fluo-8 calcium fluorescence. Muscarinic acetylcholine receptor M5 (Homo sapiens), P08912. CHO-K1 hM5 cells; 0% DMSO wells, 100% maximal acetylcholine response. activation, % at 3 µM. hit rate 0.19% among 360,000;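 active means activation above the run's mean over test compounds plus 3 SD, cut at about 23% in these data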;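 further: signal is peak over basal fluorescence ratio across the kinetic read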
Target sequence (P08912 whole entry, looked up): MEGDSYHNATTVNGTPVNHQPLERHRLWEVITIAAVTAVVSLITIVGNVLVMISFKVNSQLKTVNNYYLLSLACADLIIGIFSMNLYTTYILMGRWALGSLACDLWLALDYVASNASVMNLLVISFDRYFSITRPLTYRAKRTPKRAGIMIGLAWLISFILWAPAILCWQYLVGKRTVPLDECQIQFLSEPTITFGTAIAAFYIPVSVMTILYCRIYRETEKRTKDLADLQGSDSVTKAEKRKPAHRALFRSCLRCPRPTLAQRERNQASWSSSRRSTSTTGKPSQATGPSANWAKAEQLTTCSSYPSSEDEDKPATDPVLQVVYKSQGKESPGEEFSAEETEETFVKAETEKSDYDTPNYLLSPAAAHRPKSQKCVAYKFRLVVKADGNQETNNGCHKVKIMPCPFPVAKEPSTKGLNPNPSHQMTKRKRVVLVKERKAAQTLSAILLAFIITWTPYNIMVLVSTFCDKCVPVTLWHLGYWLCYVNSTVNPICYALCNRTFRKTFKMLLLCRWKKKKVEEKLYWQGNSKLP
CHRM5 antagonist – human M5 muscarinic receptor antagonists, primary screen, CHO cells, Fluo-8 calcium fluorescence; Muscarinic acetylcholine receptor M5 (Homo sapiens), P08912; inhibition, % at 3 µM; CHO-hM5 cells, ACh EC80; AID 624040, 2012; hit rate 0.59% among 360,000;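 active means inhibition above a per-plate cutoff, the mean of that plate's test compounds plus 3 SD, cut at about 27% in these data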;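 further: 0% = acetylcholine EC80 with DMSO and 100% = DMSO without agonist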
M5 PAM – human M5 muscarinic receptor positive allosteric modulators, primary screen, CHO-K1 cells, Fluo-8 calcium fluorescence | Muscarinic acetylcholine receptor M5 (Homo sapiens), P08912 | CHO-K1 hM5, ACh EC20 PAM; 0% = ACh EC20, 100% = ACh EC100 | activation, % at 3 µM | hit rate 0.3% among 360,000 | AID 624038, 2012;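 active means activation above the run cutoff, the mean activation of all test compounds plus 3 SD, cut at about 18% in these data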
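System – CHO-K1 hM5 cells · Compound – 3 µM, single dose · Incubation – compound preincubation 140 s before EC20 acetylcholine addition · Technique – Fluo-8 calcium fluorescence · Measure – Max/basal fluorescence ratio as % of EC20–EC100 ACh window · Benchmarks – low control EC20 acetylcholine (0%), high control EC100 acetylcholine (100%) · Replication – singlicate, one well per test compound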
CHRM1 PAM – human M1 muscarinic receptor positive allosteric modulators, primary screen, CHO-K1 cells, Fluo-8 calcium fluorescence, 1536-well; hit rate 0.088% among 360,000; Muscarinic acetylcholine receptor M1 (Homo sapiens), P11229; activation, % at 3 µM; CHO-K1 hM1, ACh EC20; 0% = ACh EC20, 100% = maximal ACh; in the data active means activation above about 19%, passing the limit was not always enough
CHRM1 antagonist – human M1 muscarinic receptor antagonists, primary screen, CHO-K1 cells, Fluo-8 calcium fluorescence, 1536-well; CHO-K1 hM1, ACh EC80 antagonist; AID 588852, 2011; Muscarinic acetylcholine receptor M1 (Homo sapiens), P11229; hit rate 1.3% among 360,000; inhibition, % at 3 µM;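 active means percent inhibition above its own plate's cutoff, namely the mean of that plate's compound wells plus 3 SD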;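 further: peak over basal fluorescence ratio during 140 s after agonist addition; 0% = ACh EC80 plus DMSO and 100% = DMSO alone without agonist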
M1 ag – human M1 muscarinic receptor agonists, primary screen, Fluo-8 calcium fluorescence, CHO-K1 cells, HTS; CHO-K1 hM1, agonist mode; 0% DMSO, 100% acetylcholine EC100; AID 588814, 2011; activation, % at 3 µM; Muscarinic acetylcholine receptor M1 (Homo sapiens), P11229; hit rate 0.33% among 360,000;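 active means activation above the run's mean compound activation plus 3 SD, cut at about 16% in these data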;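 further: peak over basal fluorescence ratio within a 140 s kinetic read after compound addition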
Numbers without * were called inactive; + = active, no number.

SMILES	M5 ag	CHRM5 antagonist	M5 PAM	CHRM1 PAM	CHRM1 antagonist	M1 ag
COc1ccc(CN2C(=O)C(CC(=O)NCCCN(C)C)CC(C(=O)N(C)C)=C2C)cc1 (configuration not stated)	-0.5	-6.4	5.6	1.4	-9.7	-2.6
COc1ccc(NC(=S)NC(=O)Cc2ccccc2)cc1	0.0	6.7	-2.8	5.3	-9.6	-1.2
CCN(CC)CC#CCC(O)(c1ccccc1)C1CCCCC1 (configuration not stated)	-9.8	71.5*	-18.2	-38.0	98.8*	-15.2
Cc1cc(C)n(-c2ccnc3cc(Cl)ccc23)n1	-3.0	7.7	1.9	7.5	-12.9	-8.8
COc1cccc(-n2cnc3sc(C)c(C)c3c2=O)c1	-3.9	-1.1	-2.1	6.7	-5.7	-5.7
COc1ccc(-c2cc(C(=O)N3CCCCCC3)c3ccccc3n2)c(OC)c1	1.0	7.4	-15.7	-2.4	2.4	-4.3
CCC(=O)N1CCc2cc(S(=O)(=O)CCC(=O)Nc3nc(C)cs3)ccc21	-1.1	-2.5	28.0*	1.2	5.3	-2.6
FC(F)(F)c1cccc(NC(=S)NC2CCCC2)c1	5.8	10.8	-17.0	-14.1	18.2	-4.2
Cc1ccc(O)c(C2=NNC(c3ccc(Cl)cc3)C2)c1 (configuration not stated)	14.0	51.1*	20.6*	12.3	45.4*	22.6*
Cc1ccc2[nH]c(-c3ccccc3)c(CN3CCCC3)c(=O)c2c1	-3.5	-13.7	20.3*	-2.8	-6.2	-15.6
CC1(c2ccc(Cl)cc2)NC(=O)N(CC(=O)N2CCc3ccccc32)C1=O (configuration not stated)	40.0*	6.7	-3.3	1.7	9.1	38.8*
CCCNC(=O)c1ccccc1NS(=O)(=O)c1ccc(OC)c(OC)c1	-0.7	5.9	7.7	10.1	-5.2	-0.9
O=C1CCN(S(=O)(=O)c2ccccc2)CCN1CCOCc1cccc(F)c1	-3.6	3.0	0.8	9.6	-23.9	-1.9
COCCCNc1ccn2nc(-c3cccc(OCc4ccccc4)c3)cc2n1	2.8	14.8	-5.2	-11.4	26.8*	-1.3
CCn1c(SCC(=O)N(C)c2c(N)n(Cc3ccccc3)c(=O)[nH]c2=O)nc2ccccc21	-2.3	5.5	-0.5	6.5	-35.1	-1.4
O=C(CN1C(=O)NC2(CCCC2)C1=O)Nc1ccccc1N1CCCC1	0.9	0.4	-6.9	11.9	-15.2	-1.5
Fc1ccc(-c2nc3ccc(Cl)cn3c2Cc2cccc(Cl)c2)cc1	-4.1	9.1	2.9	-1.6	-34.0	-2.7
CCN(c1ccccc1)S(=O)(=O)c1ccc(C(=O)NC2CCN(Cc3ccccc3)CC2)cc1	-0.3	22.2	-42.8	-30.1	66.2*	6.8
CC1CCCCC1NCC#CCOc1ccc(Cl)cc1 (configuration not stated)	-12.6	23.1	-30.7	-23.3	62.6*	-5.9
CC1(c2ccccc2)NC(=O)N(CC(=O)Nc2ccccc2N2CCCC2)C1=O (configuration not stated)	14.6	1.8	-5.5	8.0	-2.3	16.2*
CC(C)[C@H](NS(=O)(=O)c1ccc2c(c1)OCCO2)C(=O)OCC(=O)Nc1ccccc1Cl	3.6	4.3	-7.8	7.9	-5.9	-8.0
COc1ccc(OCCOC(=O)Nc2ccccc2)cc1	-4.9	0.9	-10.2	-1.2	30.8*	-3.6
OCCN(Cc1cccnc1)Cc1ccccn1	-9.0	1.0	-5.9	-28.7	58.7*	-8.5
COc1ccc(C(=O)Cc2cc(OC)c(OC)cc2C(=O)c2ccccc2F)cc1OC	-4.8	-6.0	-7.1	7.6	0.1	-3.3
Cn1c(=O)c2c(ncn2CC(=O)OCC(=O)Nc2cc(Cl)ccc2C#N)n(C)c1=O	4.3	9.0	-7.3	6.2	-5.5	1.9
SMILES	M5 ag	CHRM5 antagonist	M5 PAM	CHRM1 PAM	CHRM1 antagonist	M1 ag
Cn1c(N)c(C(=O)/C=C/c2ccccc2)c(=O)[nH]c1=O	-7.5	46.8*	-18.8	1.3	-4.8	-5.5
Cc1c2cnn(CC(=O)NCCCN3CCCCC3)c(=O)c2c(C)n1Cc1ccccc1	-3.3	3.5	-1.4	-7.1	6.5	-11.5
CC(C)C(=O)Nc1cccc(COc2ccccc2CN(Cc2ccccc2)C(=O)OC(C)(C)C)c1	-1.6	-6.6	-4.6	-5.5	2.0	-3.8
COc1ccccc1NC(=O)Cn1nnc(-c2ccccc2NC(=O)c2cccs2)n1	-1.2	12.3	-10.4	4.8	-9.0	1.9
CN(Cc1ccc(C#CCCO)cc1)CC1CCCN(CCc2ccc(Cl)cc2)C1 (configuration not stated)	-23.6	12.2	-19.6	-27.2	40.3*	-7.2
Nc1ccc(S(=O)(=O)N2CCc3ccccc32)cc1	-1.8	7.4	-0.8	2.9	-5.8	-0.2
O=C(Nc1ccc(Cl)cc1)Nc1ccccc1CC[N+](=O)[O-]	7.7	28.8*	-16.8	-20.6	11.4	0.5
CN1CCN(C(=O)c2ccccc2NC(=O)c2cccs2)CC1	-0.2	1.1	10.1	-14.5	+	-1.5
CCSCc1nnc(SCC(=O)Nc2ccc(F)cc2)n1CC	-0.8	0.4	0.7	11.9	-12.5	-3.3
COC(=O)C1CCN(Cc2ccc(OCCCN3CCN(c4ccc([N+](=O)[O-])cc4)CC3)cc2)CC1	-8.6	24.0	-27.0	-24.6	47.9*	-5.3
CCOC(=O)c1ccc(N=NN(C)C)cc1	-3.9	9.3	-2.4	16.4	-20.9	-2.8
CCC(=O)OCC(=O)c1c(N)n(Cc2ccccc2)c(=O)n(C)c1=O	-2.5	-12.5	-1.1	4.0	-4.2	-4.1
CCCCCN1C(=O)Cn2c(nc3ccccc3c2=O)C1C (configuration not stated)	3.9	-19.0	18.2*	12.2	-6.3	-4.8
O=C(CCCN1C(=O)c2ccccc2C1=O)Nc1c(C(=O)C2CC2)oc2ccccc12	0.7	-6.2	1.3	13.5	-13.4	-0.9
Cc1ccc(CN2CCNC(=O)C2CC(=O)NCC(F)(F)F)o1 (configuration not stated)	-4.0	27.3*	-12.7	6.8	-2.4	-4.2
Cc1cccc(-n2c(SCC(=O)c3c(N)n(C4CC4)c(=O)[nH]c3=O)nnc2N2CCOCC2)c1	-1.3	1.1	2.5	9.1	-11.1	-0.8
COc1cc(/C=C/C(=O)c2ccc3c(c2)OCO3)cc(Cl)c1O	50.0*	33.2*	-15.2	-18.7	34.7*	47.5*
